Measurements collected from several papers.
Lines come from different studies, so protocols differ.
CCR5: C-C chemokine receptor type 5 (CCR5, Homo sapiens, UniProt P51681)
SIRT6: NAD-dependent protein deacylase sirtuin-6 (SIRT6, Homo sapiens, UniProt Q8N6T7)
Plasmepsin II: Plasmepsin II (Plasmodium falciparum, UniProt P46925)
HTR7: 5-hydroxytryptamine receptor 7 (HTR7, Homo sapiens, UniProt P34969)
Adra1a: Alpha-1A adrenergic receptor (Adra1a, Rattus norvegicus, UniProt P43140)

| Structure (SMILES) | target | test | system | conditions | inhibition |
| --- | --- | --- | --- | --- | --- |
| Ic1cccc2cnccc12 | Protein mono-ADP-ribosyltransferase PARP14 (PARP14, Homo sapiens, UniProt Q460N5) | enzyme activity, inhibitor | – | 10 µM | 7% |
| OCc1cc(C(O)CNCCCCCCOCCCCc2ccccc2)ccc1O (centres unmarked) | CCR5 | calcium signal, antagonist | U87/CD4/CCR5 | 100 µM | 60% |
| CC(C)(C)c1ccc(CONC(=O)c2ccc(C(N)=O)cc2)cc1 | SIRT6 | enzyme activity, inhibitor, fluorescence | – | 100 µM | 95.1% |
| O=[N+]([O-])c1ccc(N2CCCN(CCC(O)c3csc4ccc(F)cc34)CC2)c(C(F)(F)F)c1 (centres unmarked) | Plasmepsin II | enzyme activity, inhibitor | – | 5 µM | 8% |
| O=C(NC1CCC1)[C@H](Cc1c[nH]c2ccccc12)NC(=O)[C@H](CCCCNC(=S)NCCc1nnn[nH]1)NS(=O)(=O)c1cccc(F)c1 | SIRT6 | enzyme activity, inhibitor | – | 10 µM | 6% |
| O=C(Nc1ccc(S(=O)(=O)N2CCC(Cl)CC2)cc1)c1ccc([N+](=O)[O-])o1 | Platelet-activating factor receptor (PTAFR, Homo sapiens, UniProt P25105) | ligand displacement, radioligand | – | 10 µM | 39% |
| O=C(c1ccc(Cl)cc1)N(Cc1ccccc1)C1CCCCC1 | HTR7 | ligand displacement, radioligand | – | 10 µM | 19.2% |
| COC(=O)c1ccc(C(=O)NOCc2ccccc2)cc1 | SIRT6 | enzyme activity, inhibitor, fluorescence | – | 100 µM | 52.2% |
| CCCNc1nc2ccccc2n1Cc1ccc(Cl)cc1 | 5-hydroxytryptamine receptor 6 (HTR6, Homo sapiens, UniProt P50406) | ligand displacement | – | 10 µM | 36.6% |
| NC(=O)c1ccc(C(=O)NOCc2cccc3ccccc23)cc1 | SIRT6 | enzyme activity, inhibitor, fluorescence | – | 100 µM | 92.2% |
| CSSc1ccccc1C(=O)O | Cathepsin B (CTSB, Homo sapiens, UniProt P07858) | enzyme activity, inhibitor, fluorescence | – | 20 µM | 100% |
| N=c1n(CCN2CCCCC2)c2ccccc2n1CC(O)c1cccc(Br)c1 (centres unmarked) | Sodium channel protein type 5 subunit alpha (SCN5A, Homo sapiens, UniProt Q14524) | ion current, inhibitor, patch clamp | CHO | 10 µM | 66% |
| CN(C)C1CCN(CC#Cc2nn(C3CCCC3)c3nc(NCc4ccccc4)ncc23)C1 (centres unmarked) | Mitogen-activated protein kinase 13 (MAPK13, Homo sapiens, UniProt O15264) | enzyme activity, inhibitor, FRET | – | 0.1 µM | 1% |
| O=C(NOCc1ccc(C(F)(F)F)cc1)c1ccc(-c2nn[nH]n2)cc1 | SIRT6 | enzyme activity, inhibitor, fluorescence | – | 100 µM | 4.2% |
| Cc1cnc(C(=O)NCCNC(=O)Cn2[nH]c(=O)c3ccccc3c2=O)cn1 | Poly [ADP-ribose] polymerase 2 (PARP2, Homo sapiens, UniProt Q9UGN5) | enzyme activity, inhibitor | – | 0.5 µM | ~50% |
| C=CCC1(/C=C(\C)C=C)SC(=O)C(CC)=C1O (racemic) | Nicotinamide N-methyltransferase (NNMT, Homo sapiens, UniProt P40261) | enzyme activity, inhibitor | – | 10 µM | ~35% |
| NCc1cccc(C(=O)NOCc2ccc(C(F)(F)F)cc2)c1 | SIRT6 | enzyme activity, inhibitor, fluorescence | – | 100 µM | 72.2% |
| C1=CSC(=C2SC=CS2)S1 | Ubiquitin carboxyl-terminal hydrolase 14 (USP14, Homo sapiens, UniProt P54578) | enzyme activity, inhibitor | – | 17 µM | 54% |
| O=C(c1ccc(F)cc1)N(Cc1ccccc1)C1CCCCC1 | Adra1a | cell-free assay | – | 10 µM | -1% |
| CCCCCCOc1c(OC)cc2c3c1-c1cc4c(cc1CC3N(C)CC2c1ccccc1)OCO4 (centres unmarked) | HTR7 | ligand displacement, radioligand | – | 10 µM | -14.6% |
| O=[N+]([O-])c1ccc(N2CCN(CCC(O)c3csc4ccc(F)cc34)CC2)c(C(F)(F)F)c1 (centres unmarked) | Plasmepsin II | enzyme activity, inhibitor | – | 5 µM | 13% |
| COc1ccccc1CONC(=O)c1ccc(C(N)=O)cc1 | SIRT6 | enzyme activity, inhibitor, fluorescence | – | 100 µM | 60.5% |
| CC/C(=N\NC(=O)NCc1cccc(O)c1)c1ccc(O)c(C)c1O | [Pyruvate dehydrogenase (acetyl-transferring)] kinase isozyme 4, mitochondrial (PDK4, Homo sapiens, UniProt Q16654) | enzyme activity, inhibitor | – | 0.1 µM | -2.1% |
| C/C(=C\C(=O)OCCCCCCCCC(=O)O)C[C@@H]1OC[C@H](C[C@@H]2O[C@H]2[C@@H](C)[C@H](C)O)[C@@H](O)[C@H]1O | CCR5 | calcium signal, antagonist | U87/CD4/CCR5 | 0.8 µM | 52% |
| CN(Cc1ccc(NC(=O)C2=Cc3cc(-c4ccc(OCCCF)cc4)ccc3CCC2)cc1)C1CCOCC1 | C-C chemokine receptor type 2 (CCR2, Homo sapiens, UniProt P41597) | ligand displacement, radioligand | – | 1 µM, cell membranes | 48% |
| Cc1ccc(Sc2ccc(CONC(=O)c3ccc(C(N)=O)cc3)cc2C(F)(F)F)cc1 | SIRT6 | enzyme activity, inhibitor, fluorescence | – | 100 µM | 98.6% |
| O=[N+]([O-])c1ccc(N2CCN(CCC(O)c3ccc(F)cc3)CC2)c(C(F)(F)F)c1 (centres unmarked) | Plasmepsin II | enzyme activity, inhibitor | – | 5 µM | 0% |
| NC(=O)c1ccc(C(=O)NOCc2ccc(Sc3ccccc3Cl)c(C(F)(F)F)c2)cc1 | SIRT6 | enzyme activity, inhibitor, fluorescence | – | 100 µM | 99.1% |
| CCN(Cc1ccccc1C(F)(F)F)C(=O)C1CCN(S(=O)(=O)c2ccc3[nH]ncc3c2)CC1 | Adra1a | ligand displacement, radioligand | – | 10 µM | 12% |
